ChEMBL document CHEMBL1138901, “Design, synthesis, and biological evaluation of the combinatorial library with a new spirodiketopiperazine scaffold. Discovery of novel potent and selective low-molecular-weight CCR5 antagonists” (J Med Chem, 2006)
Active and inactive are the calls of the source. The rule behind the calls is not given here.

Legend:
[1] = test system: Human immunodeficiency virus 1; test: Antiviral activity against T cell tropic HIV1 X4; assay type: functional, organism-based
[2] = molecular target: T1, C-X-C chemokine receptor type 4 (Homo sapiens, UniProt P61073); test: Antagonist activity against human recombinant CXCR4 expressed in CHO cells assessed as inhibition of human SDF1-alpha-stimulated calcium mobilization; assay type: functional, cell-based
T1 sequence (P61073 whole entry): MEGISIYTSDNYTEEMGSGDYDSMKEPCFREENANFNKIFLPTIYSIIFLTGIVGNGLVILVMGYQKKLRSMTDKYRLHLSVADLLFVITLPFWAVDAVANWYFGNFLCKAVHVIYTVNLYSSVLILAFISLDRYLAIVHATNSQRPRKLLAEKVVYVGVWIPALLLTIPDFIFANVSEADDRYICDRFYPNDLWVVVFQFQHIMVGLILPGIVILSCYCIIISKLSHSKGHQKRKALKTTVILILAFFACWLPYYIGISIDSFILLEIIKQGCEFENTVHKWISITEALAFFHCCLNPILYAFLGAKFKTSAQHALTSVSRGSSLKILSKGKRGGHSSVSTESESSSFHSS
Procedure, shortened: (§1)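 Human chemokine receptor-overexpressing CHO cells were stimulated with the matching human endogenous ligand, and calcium mobilization was read out. Library members were tested at 30 µM. Crude products were dissolved in DMSO as 10 mM stocks and used without further purification.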

[3] = molecular target: C-C chemokine receptor type 4 (Homo sapiens, UniProt P51679); test: Antagonist activity against human recombinant CCR4 expressed in CHO cells assessed as inhibition of human […]-stimulated calcium mobilization; assay type: functional, cell-based; procedure, shortened: as §1
Chain of C-C chemokine receptor type 4 (P51679 whole entry, looked up): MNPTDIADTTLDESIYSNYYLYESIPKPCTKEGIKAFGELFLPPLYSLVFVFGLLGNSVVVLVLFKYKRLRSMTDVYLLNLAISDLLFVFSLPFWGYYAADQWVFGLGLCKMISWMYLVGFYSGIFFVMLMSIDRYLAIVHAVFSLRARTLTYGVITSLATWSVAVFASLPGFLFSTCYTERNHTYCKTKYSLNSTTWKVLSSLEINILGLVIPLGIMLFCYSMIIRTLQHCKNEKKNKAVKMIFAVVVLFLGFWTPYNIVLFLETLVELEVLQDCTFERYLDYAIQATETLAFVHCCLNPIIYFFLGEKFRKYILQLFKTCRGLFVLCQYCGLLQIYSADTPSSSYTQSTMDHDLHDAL

[4] = molecular target: T2, C-C chemokine receptor type 5 (Homo sapiens, UniProt P51681); test: Antagonist activity against human recombinant CCR5 expressed in CHO cells assessed as inhibition of human MIP-1-alpha-stimulated calcium mobilization; assay type: functional, cell-based; procedure, shortened: as §1
T2 sequence (P51681 whole entry): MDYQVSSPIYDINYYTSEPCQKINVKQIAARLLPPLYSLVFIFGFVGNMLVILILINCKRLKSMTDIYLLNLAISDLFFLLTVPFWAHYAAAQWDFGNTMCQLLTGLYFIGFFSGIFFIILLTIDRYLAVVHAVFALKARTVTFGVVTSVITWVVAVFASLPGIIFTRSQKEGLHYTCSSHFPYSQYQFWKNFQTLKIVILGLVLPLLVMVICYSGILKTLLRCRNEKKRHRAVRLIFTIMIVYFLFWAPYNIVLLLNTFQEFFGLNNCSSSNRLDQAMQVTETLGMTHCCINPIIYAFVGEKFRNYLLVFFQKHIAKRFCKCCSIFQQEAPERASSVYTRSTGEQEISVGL

[5] = molecular target: T1, C-X-C chemokine receptor type 4; test: Inhibition of radio-isotope labeled SDF1-alpha binding to human recombinant CXCR4
[6] = molecular target: T2, C-C chemokine receptor type 5; test: Inhibition of radio-isotope labeled MIP1-alpha binding to human recombinant CCR5
[7] = molecular target: T3, C-C chemokine receptor type 2 (Homo sapiens, UniProt P41597); test: Antagonist activity against human recombinant CCR2 expressed in CHO cells assessed as inhibition of human MCP1-stimulated calcium mobilization; assay type: functional, cell-based; procedure, shortened: as §1
T3 sequence (P41597 whole entry): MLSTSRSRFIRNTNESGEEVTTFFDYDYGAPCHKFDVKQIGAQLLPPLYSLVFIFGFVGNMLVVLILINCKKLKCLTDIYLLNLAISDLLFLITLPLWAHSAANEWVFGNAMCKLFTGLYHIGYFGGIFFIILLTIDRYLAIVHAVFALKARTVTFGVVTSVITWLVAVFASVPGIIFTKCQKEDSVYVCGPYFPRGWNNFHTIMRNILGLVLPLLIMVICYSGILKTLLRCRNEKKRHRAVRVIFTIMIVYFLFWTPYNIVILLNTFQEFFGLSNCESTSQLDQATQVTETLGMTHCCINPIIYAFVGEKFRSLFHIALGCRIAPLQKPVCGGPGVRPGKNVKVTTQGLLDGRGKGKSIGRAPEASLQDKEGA

[8] = molecular target: T3, C-C chemokine receptor type 2; test: Inhibition of radio-isotope labeled MCP1 binding to human recombinant CCR2
[9] = molecular target: Sigma non-opioid intracellular receptor 1 (Homo sapiens, UniProt Q99720); test: Binding affinity to sigma receptor
Chain of Sigma non-opioid intracellular receptor 1 (Q99720 whole entry): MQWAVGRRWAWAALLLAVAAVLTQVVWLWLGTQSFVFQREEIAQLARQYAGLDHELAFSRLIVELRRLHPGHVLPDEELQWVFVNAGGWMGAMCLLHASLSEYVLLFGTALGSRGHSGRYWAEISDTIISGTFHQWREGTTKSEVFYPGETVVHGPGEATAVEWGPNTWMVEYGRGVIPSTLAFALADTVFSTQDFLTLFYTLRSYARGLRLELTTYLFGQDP

[10] = molecular target: Muscarinic acetylcholine receptor M3 (Homo sapiens, UniProt P20309); test: Binding affinity to muscarinic M3 receptor
Chain of Muscarinic acetylcholine receptor M3 (P20309 whole entry): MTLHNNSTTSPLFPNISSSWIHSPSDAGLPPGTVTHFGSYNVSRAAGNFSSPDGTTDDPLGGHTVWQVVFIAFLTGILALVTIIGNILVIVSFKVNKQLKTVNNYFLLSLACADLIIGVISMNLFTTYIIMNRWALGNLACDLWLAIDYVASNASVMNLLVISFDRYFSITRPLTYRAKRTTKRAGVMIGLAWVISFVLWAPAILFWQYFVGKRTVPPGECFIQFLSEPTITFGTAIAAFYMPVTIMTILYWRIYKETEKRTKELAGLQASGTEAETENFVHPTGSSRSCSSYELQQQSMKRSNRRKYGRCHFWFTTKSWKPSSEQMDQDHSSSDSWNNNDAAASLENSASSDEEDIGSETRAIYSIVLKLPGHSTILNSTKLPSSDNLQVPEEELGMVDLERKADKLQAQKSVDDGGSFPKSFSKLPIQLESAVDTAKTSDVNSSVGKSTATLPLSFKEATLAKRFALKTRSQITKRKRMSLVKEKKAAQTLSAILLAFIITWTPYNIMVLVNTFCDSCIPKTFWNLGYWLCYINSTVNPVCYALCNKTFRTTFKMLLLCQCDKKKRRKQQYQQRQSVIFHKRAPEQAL

Row | SMILES | IC50 [2] | IC50 [3] | IC50 [4] | IC50 [5] | IC50 [6] | IC50 [7] | IC50 [9] | IC50 [10] | Activity [1] | IC50 [8]
1 | CCCCN1C(=O)C(CC2CCCCC2)NC(=O)C12CCN(Cc1ccc3c(c1)OCCO3)CC2 (stereo unspecified) | > 10 µM |  | 0.02 µM | > 10 µM | 0.0025 µM | > 10 µM | 0.183 µM | 2.07 µM | inactive | > 10 µM
2 | CCCN1C(=O)C(CC(C)C)NC(=O)C12CCN(Cc1ccc(Oc3ccccc3)cc1)CC2 (stereo unspecified) | > 30 µM | > 30 µM | 0.5 µM | > 30 µM | 0.017 µM | > 30 µM |  |  | inactive | > 30 µM
3 | CCCCN1C(=O)C(CC2CCCCC2)NC(=O)C12CCN(Cc1ccc(OC)cc1)CC2 (stereo unspecified) | > 30 µM |  | 0.12 µM | > 30 µM | 0.0045 µM | > 30 µM |  |  | inactive | > 30 µM
4 | CCCCN1C(=O)C(CC(C)C)NC(=O)C12CCN(CCCCCCc1ccccc1)CC2 (stereo unspecified) | 6.7 µM | > 10 µM | 0.27 µM | > 10 µM | 0.038 µM | > 10 µM |  |  | inactive | > 10 µM
5 | CCCCN1C(=O)C(CC(C)C)NC(=O)C12CCN(Cc1ccccc1)CC2 (stereo unspecified) | > 30 µM | > 30 µM | 0.9 µM | > 10 µM | 0.56 µM | > 30 µM |  |  | inactive | 
6 | CCCCN1C(=O)C(CC(C)C)NC(=O)C12CCN(Cc1ccc3c(c1)OCCO3)CC2 (stereo unspecified) | > 10 µM |  | 0.17 µM | > 10 µM | 0.02 µM | > 10 µM |  |  | inactive | > 10 µM
7 | C=CCOc1ccc(CN2CCC3(CC2)C(=O)NC(CC2CCCCC2)C(=O)N3CCCC)cc1 (stereo unspecified) | > 10 µM |  | 0.05 µM | > 10 µM | 0.011 µM | > 10 µM |  |  | inactive | > 10 µM
8 | CCCCN1C(=O)C(CC2CCCCC2)NC(=O)C12CCN(Cc1ccc(Oc3ccccc3)cc1)CC2 (stereo unspecified) | > 10 µM |  | 0.17 µM | > 10 µM | 0.0061 µM | > 10 µM |  |  | inactive | > 10 µM

Further lines, with some results ahead:

Row | IC50 [2] | IC50 [3] | IC50 [4] | IC50 [5] | IC50 [6] | IC50 [7] | IC50 [9] | IC50 [10] | SMILES | Activity [1] | IC50 [8]
9 | > 10 µM | > 10 µM | 0.3 µM | > 10 µM | 0.61 µM | > 10 µM |  |  | CCCN1C(=O)[C@H](CC2CCCCC2)NC(=O)C12CCN(CCCCCCc1ccccc1)CC2 | inactive | 
10 | > 10 µM |  | 0.12 µM | > 10 µM | 0.083 µM | > 10 µM |  |  | CCCCN1C(=O)C(CC(C)C)NC(=O)C12CCN(Cc1ccc(Oc3ccccc3)cc1)CC2 (stereo unspecified) | inactive | > 10 µM
11 | > 30 µM | > 30 µM | 3.2 µM |  |  | > 30 µM |  |  | CC(C)C[C@@H]1NC(=O)C2(CCN(Cc3ccccc3)CC2)N(Cc2ccccc2)C1=O | inactive | 
12 | > 10 µM | > 10 µM | 2 µM |  |  | > 10 µM |  |  | CCCN1C(=O)[C@H](CC(C)C)NC(=O)C12CCN(CCCCCCc1ccccc1)CC2 | inactive | 
13 | > 10 µM | > 10 µM | 3 µM |  |  | > 10 µM |  |  | CCCN1C(=O)[C@@H](CC(C)C)NC(=O)C12CCN(CCCCCCc1ccccc1)CC2 | inactive | 
14 | > 30 µM | > 30 µM | 7.6 µM |  |  | > 30 µM |  |  | CC(C)C[C@H]1NC(=O)C2(CCN(Cc3ccccc3)CC2)N(Cc2ccccc2)C1=O | inactive | 
15 | > 10 µM | > 10 µM | 0.27 µM | > 10 µM | 0.86 µM | > 10 µM |  |  | CCCN1C(=O)[C@@H](CC2CCCCC2)NC(=O)C12CCN(CCCCCCc1ccccc1)CC2 | inactive | 
